Results from ChEMBL document CHEMBL1123530, “Adriamycin analogues. Preparation and biological evaluation of some thio ester analogues of adriamycin and N-(trifluoroacetyl)adriamycin 14-valerate” (J Med Chem, 1986).
pIC50: −log10 of the molar value.

Tests used:
Mus musculus [1] = assay: (§1) Compound was evaluated in vivo for antitumor activity utilizing the murine P388 leukemia system in B6D2F1 male mice.; assay type: functional
Procedure, shortened: (§2)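 B6D2F1 male mice were inoculated ip on day 0 with 10⁶ P388 leukemia cells. Drug was given ip once daily on days 1–4, broadly following standard NCI protocols. Activity was read as percent increase in life span relative to untreated controls, reported at the highest nontoxic dose. The experiment was terminated on day 60.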

P388 = assay: as §1; assay type: functional, Mus musculus; procedure, shortened: as §2
Nucleic Acid = assay: (§3) Compound was tested in vitro for ability to bind with double helical calf thymus DNA was determined spectrophotometrically at 480 nmby spectral shift method and the value expressed as the ratio A/Ao; assay type: nucleic-acid assay; details: Bos taurus
Procedure, shortened: (§4)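 Calf thymus double-helical DNA in pH 7.0 Tris buffer, drug/DNA molar ratio 0.1. Absorbance at 480 nm measured for drug alone (A₀) and after mixing with DNA (A), reported as A/A₀ (spectral shift method).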

CCRF-CEM = assay: In vitro growth-inhibition assay utilizing CCRF-CEM cells, a lymphoblastic leukemic line of human origin; assay type: functional; details: read-out: ID50 (the source's name)
Procedure, shortened: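 Human CCRF-CEM lymphoblastic leukemia cells in continuous suspension culture, exposed continuously to drug for 48 h. ID₅₀ is the concentration giving 50% reduction in growth versus untreated control cultures.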

[2] = Time for esterases in unfractionated mouse serum to reduce the concentration due to thio ester deacylation; assay type: ADME
Procedure, shortened: (§5)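 Drug incubated at 37 °C in pH 7.0 carbonate buffer containing 1% unfractionated mouse serum, pooled from 10 animals and stored at -70 °C. Loss of parent compound followed by HPLC; T1/2 is time for the initial concentration to fall by 50% through thio ester deacylation.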

[3] = Time for esterases in unfractionated mouse serum to reduce the concentration due to thio ester deacylation; 10 % hydrolysis at 60 mins; assay type: ADME; procedure, shortened: as §5
[4] = as §3; procedure, shortened: as §4
[5] = T 1/2 value indicates the time required for the initial concentration of compound to be reduced by 50%,; assay type: ADME; procedure, shortened: as §5
Mus musculus [6] = assay: Compound was evaluated in vivo for antitumor activity utilizing the murine P388 leukemia system in B6D2F1 male mice; Curative; assay type: functional, organism-based
Procedure, shortened: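 Murine P388 leukemia in B6D2F1 male mice; 10⁶ tumor cells inoculated ip on day 0; drug given ip once daily on days 1–4, largely per standard NCI protocols. Outcome is percent increase in life span versus untreated controls, at highest nontoxic dose; experiment ended day 60.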

SMILES | ILS (Mus musculus [1]) | Optimal dose (P388) | Ratio (Nucleic Acid) | pIC50 (CCRF-CEM) | half-life [2] | half-life [3] | Ratio [4] | half-life [5] | ILS (Mus musculus [6])
CCC(=O)SCC(=O)[C@]1(O)Cc2c(O)c3c(c(O)c2[C@@H](OC2CC(N)C(O)C(C)O2)C1)C(=O)c1c(OC)cccc1C3=O (stereo partly specified) | 80% | 20 mg/kg | 0.61 | 6.14 | 5 min |  |  |  | 
COc1cccc2c1C(=O)c1c(O)c3c(c(O)c1C2=O)C[C@@](O)(C(=O)CSC(=O)c1ccccc1)C[C@@H]3OC1CC(NC(=O)C(F)(F)F)C(O)C(C)O1 (stereo partly specified) |  |  | 0.98 | 5.42 |  | > 60 min |  |  | 
CCC(=O)SCC(=O)[C@]1(O)Cc2c(O)c3c(c(O)c2[C@@H](OC2CC(NC(=O)C(F)(F)F)C(O)C(C)O2)C1)C(=O)c1c(OC)cccc1C3=O (stereo partly specified) |  |  |  | 5.55 |  |  | 0.99 | 80 min | 
COc1cccc2c1C(=O)c1c(O)c3c(c(O)c1C2=O)C[C@@](O)(C(=O)CO)C[C@@H]3O[C@H]1C[C@H](N)[C@H](O)[C@H](C)O1 [DOXORUBICIN] | 157% | 3 mg/kg | 0.96 | 7.22 |  |  |  |  | 
CCCCC(=O)SCC(=O)[C@]1(O)Cc2c(O)c3c(c(O)c2[C@@H](OC2CC(NC(=O)C(F)(F)F)C(O)C(C)O2)C1)C(=O)c1c(OC)cccc1C3=O (stereo partly specified) |  |  |  | < 5.30 | 22 min |  |  |  | 
COc1cccc2c1C(=O)c1c(O)c3c(c(O)c1C2=O)C[C@@](O)(C(=O)CSC(C)=O)C[C@@H]3OC1CC(N)C(O)C(C)O1 (stereo partly specified) | 220% | 25 mg/kg | 0.61 | 6.05 | 6 min |  |  |  | 
COc1cccc2c1C(=O)c1c(O)c3c(c(O)c1C2=O)C[C@@](O)(C(=O)CSC(=O)c1ccccc1)C[C@@H]3OC1CC(N)C(O)C(C)O1 (stereo partly specified) | 140% | 10 mg/kg | 0.65 | 5.64 | 8 min |  |  |  | 
CCCC(=O)SCC(=O)[C@]1(O)Cc2c(O)c3c(c(O)c2[C@@H](OC2CC(N)C(O)C(C)O2)C1)C(=O)c1c(OC)cccc1C3=O (stereo partly specified) | 90% | 10 mg/kg | 0.63 | 6.25 | 10 min |  |  |  | 
CCCC(=O)SCC(=O)[C@]1(O)Cc2c(O)c3c(c(O)c2[C@@H](OC2CC(NC(=O)C(F)(F)F)C(O)C(C)O2)C1)C(=O)c1c(OC)cccc1C3=O (stereo partly specified) |  |  |  | < 5.30 | 42 min |  |  |  | 
COc1cccc2c1C(=O)c1c(O)c3c(c(O)c1C2=O)C[C@@](O)(C(=O)CSC(C)=O)C[C@@H]3OC1CC(NC(=O)C(F)(F)F)C(O)C(C)O1 (stereo partly specified) |  |  |  | < 5.30 | 18 min |  |  |  | 
CCCCC(=O)SCC(=O)[C@]1(O)Cc2c(O)c3c(c(O)c2[C@@H](OC2CC(N)C(O)C(C)O2)C1)C(=O)c1c(OC)cccc1C3=O (stereo partly specified) | 130% | 10 mg/kg | 0.65 | 6.35 | 8 min |  |  |  | 
CCCCC(=O)OCC(=O)[C@]1(O)Cc2c(O)c3c(c(O)c2[C@@H](OC2CC(NC(=O)C(F)(F)F)C(O)C(C)O2)C1)C(=O)c1c(OC)cccc1C3=O (stereo partly specified) |  | 50 mg/kg | 0.6 | 6.62 | 10 min |  |  |  | Curative
